In ChEMBL document CHEMBL1255540, “Synthesis and biological evaluation of novel coumarin-based inhibitors of Cdc25 phosphatases” (Bioorg Med Chem Lett, 2010):
Calls of active or inactive are those of the source. The calls are words filed in the database; no cut-off is given here.

Key:
[1] = biological target: T1, M-phase inducer phosphatase 2 (Homo sapiens) (UniProt P30305); assay: Inhibition of human recombinant GST-tagged CDC25B expressed in bacterial expression system at 100 uM after 2 hrs
T1 sequence (whole entry): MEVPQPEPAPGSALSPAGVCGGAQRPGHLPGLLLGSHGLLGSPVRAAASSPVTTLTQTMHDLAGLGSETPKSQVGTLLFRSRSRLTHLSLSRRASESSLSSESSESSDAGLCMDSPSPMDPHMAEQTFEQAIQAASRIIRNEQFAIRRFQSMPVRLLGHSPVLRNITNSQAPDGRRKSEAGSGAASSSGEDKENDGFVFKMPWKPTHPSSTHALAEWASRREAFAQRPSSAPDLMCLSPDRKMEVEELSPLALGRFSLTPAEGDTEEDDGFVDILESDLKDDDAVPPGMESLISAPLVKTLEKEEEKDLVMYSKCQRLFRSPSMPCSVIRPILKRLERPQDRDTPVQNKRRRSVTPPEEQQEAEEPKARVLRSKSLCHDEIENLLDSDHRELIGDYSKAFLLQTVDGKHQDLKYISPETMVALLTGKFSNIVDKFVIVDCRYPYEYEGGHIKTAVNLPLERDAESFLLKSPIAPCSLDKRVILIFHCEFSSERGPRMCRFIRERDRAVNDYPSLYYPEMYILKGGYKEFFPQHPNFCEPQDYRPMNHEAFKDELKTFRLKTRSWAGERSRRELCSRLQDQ
Procedure, shortened: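 Truncated GST-Cdc25B (active site only) expressed in bacteria by IPTG induction, purified on GSH-agarose. Tested at 100 µM final, reference at 10 µM. Percent inhibition, mean of three independent experiments with SD.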

[2] = biological target: T2, M-phase inducer phosphatase 3 (Homo sapiens) (UniProt P30307); assay: Inhibition of human recombinant GST-tagged CDC25C expressed in bacterial expression system at 100 uM after 2 hrs
T2 sequence (whole entry): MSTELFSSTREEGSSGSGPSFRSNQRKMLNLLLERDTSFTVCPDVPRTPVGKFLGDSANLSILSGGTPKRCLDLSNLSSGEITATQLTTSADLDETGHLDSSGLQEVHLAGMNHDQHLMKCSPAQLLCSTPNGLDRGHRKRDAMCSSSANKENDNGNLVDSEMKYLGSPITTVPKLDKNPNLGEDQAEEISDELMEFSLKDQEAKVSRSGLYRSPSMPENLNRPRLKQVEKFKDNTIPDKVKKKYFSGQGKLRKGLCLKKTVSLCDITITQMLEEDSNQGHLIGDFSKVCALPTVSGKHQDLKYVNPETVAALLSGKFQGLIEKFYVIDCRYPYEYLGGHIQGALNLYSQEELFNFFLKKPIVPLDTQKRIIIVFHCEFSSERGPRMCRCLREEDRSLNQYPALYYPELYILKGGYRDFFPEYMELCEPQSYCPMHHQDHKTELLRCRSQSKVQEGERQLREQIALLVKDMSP
Procedure, shortened: (§1)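 Full-length GST-Cdc25C, bacterial IPTG expression, GSH-agarose purification. 1 µg enzyme per well. Single-point tests at 100 µM final (reference 10 µM) and IC50 values. Each concentration in three separate microplates, three wells each. IC50 by generalized Poisson regression.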

[3] = biological target: T3, M-phase inducer phosphatase 1 (Homo sapiens) (UniProt P30304); assay: Inhibition of human recombinant GST-tagged CDC25A expressed in bacterial expression system at 100 uM after 2 hrs
T3 sequence (whole entry): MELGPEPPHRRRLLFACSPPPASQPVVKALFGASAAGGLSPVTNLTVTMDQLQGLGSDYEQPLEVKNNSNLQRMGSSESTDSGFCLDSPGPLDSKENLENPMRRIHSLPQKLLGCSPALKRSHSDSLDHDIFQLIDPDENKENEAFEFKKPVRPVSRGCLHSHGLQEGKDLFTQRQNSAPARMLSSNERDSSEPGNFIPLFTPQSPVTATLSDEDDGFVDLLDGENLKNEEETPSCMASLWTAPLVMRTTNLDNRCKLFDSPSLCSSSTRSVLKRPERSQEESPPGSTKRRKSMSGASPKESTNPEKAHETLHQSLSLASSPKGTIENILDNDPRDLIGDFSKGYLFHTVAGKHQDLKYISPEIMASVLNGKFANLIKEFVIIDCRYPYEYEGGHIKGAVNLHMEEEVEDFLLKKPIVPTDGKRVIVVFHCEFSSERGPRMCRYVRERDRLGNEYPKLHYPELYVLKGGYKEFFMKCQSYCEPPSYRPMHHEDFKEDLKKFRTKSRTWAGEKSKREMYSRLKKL
Procedure, shortened: (§2)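 GST-Cdc25A (full length), made in bacteria by IPTG induction and purified on GSH-agarose. Enzyme at 1 µg/well. Compounds tested at 100 µM final (reference at 10 µM). Reported as % inhibition, mean ± SD of three independent experiments.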

[4] = biological target: T4, M-phase inducer phosphatase 1 (Homo sapiens, UniProt P30304); assay: Inhibition of human recombinant GST-tagged CDC25A expressed in bacterial expression system after 2 hrs
T4 sequence (P30304 whole entry): T3 sequence (whole entry)
Procedure, shortened: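 Each concentration tested in three independent microplates, three wells per plate. Median inhibitory concentration derived by generalized Poisson regression.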

[5] = biological target: T5, M-phase inducer phosphatase 3 (Homo sapiens, UniProt P30307); assay: Inhibition of human recombinant GST-tagged CDC25C expressed in bacterial expression system after 2 hrs; procedure, shortened: as §1
T5 sequence (P30307 whole entry): T2 sequence (whole entry)

[6] = biological target: T3, M-phase inducer phosphatase 1 (Homo sapiens); assay: Inhibition of human recombinant GST-tagged CDC25A expressed in bacterial expression system; conditions: TDE = time-dependent effect; procedure, shortened: as §2
[7] = biological target: T3, M-phase inducer phosphatase 1 (Homo sapiens); assay: Inhibition of human recombinant GST-tagged CDC25A expressed in bacterial expression system assessed as residual activity at 100 uM pretreated for 90 mins
Procedure, shortened: (§3)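 Reversibility test. GST-Cdc25A was pre-incubated with compound at 100 µM (reference at 10 µM, DMSO control) for 0–90 min. The mixture was then diluted 100-fold to 1 µM (reference 0.1 µM). Activity was measured by adding OMFP to wells holding 900 ng enzyme. Representative of three independent experiments (M ± SD).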

[8] = biological target: T3, M-phase inducer phosphatase 1 (Homo sapiens); assay: Irreversible inhibition of human recombinant GST-tagged CDC25A expressed in bacterial expression system at 100 uM pretreated for up to 90 mins measured after 100 fold dilution; procedure, shortened: as §3

Row | Structure (SMILES) | inhibition [1] | inhibition [2] | inhibition [3] | IC50 [4] | IC50 [5] | inhibition [6] | Activity [7] | Activity [8]
1 | COc1ccc2c(CSCC(=O)c3ccccc3)cc(=O)oc2c1 | 16.1% | 21.2% |  |  |  |  |  | 
2 | COc1ccc2c(C(=O)/C=C/c3ccc(OC)c(OC)c3)cc(=O)oc2c1 | 9.1% |  | 7.4% |  |  |  |  | 
3 | COc1ccc2c(CSCC(=O)c3ccc(OC)c(OC)c3)cc(=O)oc2c1 |  | 26.2% | 39.8% |  |  |  |  | 
4 | O=C(/C=C/c1cc(=O)oc2cc(O)ccc12)c1ccc(O)cc1 | 9.2% | 23.9% | 55% | 96 µM | > 150 µM |  |  | 
5 | COc1ccc(C(=O)CSCc2cc(=O)oc3cc(OC)ccc23)cc1 |  | 27.9% | 26.7% |  |  |  |  | 
6 | COc1ccc2c(/C=C/C(=O)c3ccc(OC)c(OC)c3)cc(=O)oc2c1 | 6.5% | 69% | 61.5% | 78 µM | 67 µM |  |  | 
7 | Cc1c(/C=C/c2ccc(O)cc2)c(=O)oc2cc(O)ccc12 | 8.5% | 15.6% | 27.5% |  |  |  |  | 
8 | O=C(/C=C/c1cc(=O)oc2cc(O)ccc12)c1ccccc1 | 23.2% | 94.2% | 94.3% | 28 µM | 26 µM |  |  | 
9 | COc1ccc2c(/C=C/C(=O)c3ccccc3)cc(=O)oc2c1 | 35% | 79.3% | 94.2% | 27 µM | 49 µM | tde | 35% | Active
10 | COc1ccc(/C=C/C(=O)c2cc(=O)oc3cc(OC)ccc23)cc1 |  | 4.8% |  |  |  |  |  | 
11 | COc1ccc(/C=C/c2c(C)c3ccc(OC)cc3oc2=O)cc1 |  | 48.4% | 45.3% |  |  |  |  | 
12 | COc1ccc(-c2c(C)c3ccc(OC)cc3oc2=O)cc1 |  | 17.9% | 20.5% |  |  |  |  | 
13 | COc1ccc2c(C(=O)/C=C/c3ccccc3)cc(=O)oc2c1 |  | 31.3% | 45% |  |  |  |  | 
14 | O=C(/C=C/c1cc(=O)oc2cc(O)ccc12)c1ccc(O)c(O)c1 |  | 43.7% | 68.7% | 62 µM | 72 µM |  |  | 
15 | Cc1c(-c2ccc(O)cc2)c(=O)oc2cc(O)ccc12 |  |  | 22% |  |  |  |  | 
16 | COc1ccc(C(=O)/C=C/c2cc(=O)oc3cc(OC)ccc23)cc1 | 21.3% | 64.8% | 66.4% | 70 µM | 47 µM |  |  | 
